ChEMBL document CHEMBL1122384, “Synthesis and evaluation of 24-(isopropyl[75Se]seleno)chol-5-en-3 beta-ol” (J Med Chem, 1983)

Tests used:
[1] = organism: Homo sapiens; test: Adsorbed radiation dose value was calculated to human pancreas; assay type: functional
Method in brief: (§1)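 Human absorbed radiation dose estimated by the standard MIRD method from rat tissue distribution (% dose/g, 1 h–21 days) and excretion data. Excretion came from three individually caged female rats, with urine and feces collected daily over 21 days.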

[2] = system: Rattus norvegicus; test: Tested for distribution of radioactivity in female rat tissue at 1 hr after intravenous administration in kidney; assay type: ADME, organism-based; settings: in vivo
Method in brief: (§2)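 Female Fischer 344 rats (160–180 g), food and water ad libitum, received 5–10 μCi i.v. via lateral tail vein (1 mL Tween 80–EtOH–saline) under light Et₂O anesthesia. At each time they were anesthetized and decapitated, and organs were rinsed in saline, blotted, weighed and gamma counted. Values are % dose/g, mean and range of 3 rats.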

[3] = system: Rattus norvegicus; test: Tested for distribution of radioactivity in female rat tissue at 18 hr after intravenous administration in adrenal; assay type: ADME, organism-based; settings: in vivo; method in brief: as §2
[4] = Adrenal/Tissue ratio calculated from percent dose per gram of tissue determined after 1 day intravenous administration from kidney; assay type: functional
Method in brief: (§3)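 Female Fischer 344 rats (160–180 g), fed ad libitum. Steroid dissolved in EtOH, formulated in Tween 80–EtOH–saline, 5–10 μCi in 1 mL given into a lateral tail vein under light Et₂O anesthesia. Organs removed 1 day post-injection, rinsed, blotted, weighed and gamma counted, 3 rats per time point. Ratios taken from adrenal vs tissue % dose/g.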

[5] = system: Rattus norvegicus; test: Tested for distribution of radioactivity in female rat tissue at 14d ay after intravenous administration in liver; assay type: ADME, organism-based; settings: in vivo; method in brief: as §2
[6] = system: Rattus norvegicus; test: Tested for distribution of radioactivity in female rat tissue at 3 day after intravenous administration in kidney; assay type: ADME, organism-based; settings: in vivo, 72 h; method in brief: as §2
[7] = system: Rattus norvegicus; test: Tested for distribution of radioactivity in female rat tissue at 14d ay after intravenous administration in adrenal; assay type: ADME, organism-based; settings: in vivo; method in brief: as §2
[8] = system: Rattus norvegicus; test: Tested for distribution of radioactivity in female rat tissue at 21 day after intravenous administration in ovaries; assay type: ADME, organism-based; settings: in vivo, 504 h; method in brief: as §2
[9] = system: Rattus norvegicus; test: Tested for distribution of radioactivity in female rat tissue at 24 hr r after intravenous administration in adrenal; assay type: ADME, organism-based; settings: in vivo; method in brief: as §2
[10] = system: Rattus norvegicus; test: Tested for distribution of radioactivity in female rat tissue at 18 hr after intravenous administration in liver; assay type: ADME, organism-based; settings: in vivo; method in brief: as §2
[11] = system: Rattus norvegicus; test: Tested for distribution of radioactivity in female rat tissue at 14d ay after intravenous administration in blood; assay type: ADME, organism-based; settings: in vivo; method in brief: as §2
[12] = system: Rattus norvegicus; test: Tested for distribution of radioactivity in female rat tissue at 3 day after intravenous administration in blood; assay type: ADME, organism-based; settings: in vivo, 72 h; method in brief: as §2
[13] = Adrenal/Tissue ratio calculated from percent dose per gram of tissue determined after 1 day intravenous administration from ovaries; assay type: functional; method in brief: as §3
[14] = system: Rattus norvegicus; test: Tested for distribution of radioactivity in female rat tissue at 14d ay after intravenous administration in ovaries; assay type: ADME, organism-based; settings: in vivo; method in brief: as §2
[15] = system: Rattus norvegicus; test: Tested for distribution of radioactivity in female rat tissue at 6 hr after intravenous administration in ovaries; assay type: ADME, organism-based; settings: in vivo
Method in brief: (§4)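 Female Fischer 344 rats (160–180 g), food and water ad libitum. Se-75-labeled steroid dissolved in EtOH, formulated in Tween 80–EtOH–saline; 5–10 μCi in 1 mL injected into a lateral tail vein under light Et₂O anesthesia. At each time point, 3 rats killed by decapitation under Et₂O. Organs rinsed with saline, blotted, weighed and gamma counted. Values are % dose/g, mean and range.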

[16] = system: Rattus norvegicus; test: Tested for distribution of radioactivity in female rat tissue at 18 hr after intravenous administration in blood; assay type: ADME, organism-based; settings: in vivo; method in brief: as §2
[17] = organism: Homo sapiens; test: Adsorbed radiation dose value was calculated to human kidney; assay type: functional; method in brief: as §1
[18] = system: Rattus norvegicus; test: Tested for distribution of radioactivity in female rat tissue at 24 hr r after intravenous administration in ovaries; assay type: ADME, organism-based; settings: in vivo; method in brief: as §2
[19] = organism: Homo sapiens; test: Adsorbed radiation dose value was calculated to human liver; assay type: functional; method in brief: as §1
[20] = system: Rattus norvegicus; test: Tested for distribution of radioactivity in female rat tissue at 6 hr after intravenous administration in kidney; assay type: ADME, organism-based; settings: in vivo; method in brief: as §2
[21] = system: Rattus norvegicus; test: Tested for distribution of radioactivity in female rat tissue at 7 day after intravenous administration in kidney; assay type: ADME, organism-based; settings: in vivo, 168 h; method in brief: as §4
[22] = system: Rattus norvegicus; test: Tested for distribution of radioactivity in female rat tissue at 7 day after intravenous administration in blood; assay type: ADME, organism-based; settings: in vivo, 168 h; method in brief: as §4
[23] = system: Rattus norvegicus; test: Tested for distribution of radioactivity in female rat tissue at 1 hr after intravenous administration in blood; assay type: ADME, organism-based; settings: in vivo; method in brief: as §2
[24] = Adrenal/Tissue ratio calculated from percent dose per gram of tissue determined after 1 day intravenous administration from pancreas; assay type: functional
Method in brief: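 Female Fischer 344 rats (160–180 g), food and water ad libitum, lightly anaesthetized with Et2O. [75Se]-labelled steroid was given in Tween 80–EtOH–saline, 5–10 μCi, by lateral tail-vein injection. Rats were killed by decapitation under Et2O; organs were rinsed, blotted, weighed and gamma-counted. Adrenal/tissue ratio is from % dose/g, mean of three rats per time point.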

[25] = organism: Homo sapiens; test: Adsorbed radiation dose value was calculated to human spleen; assay type: functional; method in brief: as §1
[26] = system: Rattus norvegicus; test: Tested for distribution of radioactivity in female rat tissue at 24 hr r after intravenous administration in liver; assay type: ADME, organism-based; settings: in vivo; method in brief: as §2
[27] = system: Rattus norvegicus; test: Tested for distribution of radioactivity in female rat tissue at 21 day after intravenous administration in kidney; assay type: ADME, organism-based; settings: in vivo, 504 h; method in brief: as §2
[28] = organism: Homo sapiens; test: Adsorbed radiation dose value was calculated to human small intestine; assay type: functional; method in brief: as §1
[29] = Adrenal/Tissue ratio calculated from percent dose per gram of tissue determined after 1 day intravenous administration from blood; assay type: functional; method in brief: as §3
[30] = organism: Homo sapiens; test: Adsorbed radiation dose value was calculated to human ovaries; assay type: functional, Female gonad; method in brief: as §1
[31] = organism: Homo sapiens; test: Adsorbed radiation dose value was calculated to human adrenals; assay type: functional, Adrenal gland; method in brief: as §1
[32] = system: Rattus norvegicus; test: Tested for distribution of radioactivity in female rat tissue at 1 hr after intravenous administration in adrenal; assay type: ADME, organism-based; settings: in vivo; method in brief: as §2
[33] = system: Rattus norvegicus; test: Tested for distribution of radioactivity in female rat tissue at 24 hr r after intravenous administration in blood; assay type: ADME, organism-based; settings: in vivo; method in brief: as §2
[34] = organism: Homo sapiens; test: Adsorbed radiation dose value was calculated to human total body; assay type: functional; method in brief: as §1
[35] = system: Rattus norvegicus; test: Tested for distribution of radioactivity in female rat tissue at 21 day after intravenous administration in liver; assay type: ADME, organism-based; settings: in vivo, 504 h; method in brief: as §2
[36] = system: Rattus norvegicus; test: Tested for distribution of radioactivity in female rat tissue at 18 hr after intravenous administration in ovaries; assay type: ADME, organism-based; settings: in vivo; method in brief: as §2
[37] = system: Rattus norvegicus; test: Tested for distribution of radioactivity in female rat tissue at 21 day after intravenous administration in blood; assay type: ADME, organism-based; settings: in vivo, 504 h; method in brief: as §2
[38] = system: Rattus norvegicus; test: Tested for distribution of radioactivity in female rat tissue at 18 hr after intravenous administration in kidney; assay type: ADME, organism-based; settings: in vivo; method in brief: as §2
[39] = system: Rattus norvegicus; test: Tested for distribution of radioactivity in female rat tissue at 3 day after intravenous administration in ovaries; assay type: ADME, organism-based; settings: in vivo, 72 h; method in brief: as §2
[40] = Adrenal/Tissue ratio calculated from percent dose per gram of tissue determined after 1 day intravenous administration from lung; assay type: functional; method in brief: as §3
[41] = system: Rattus norvegicus; test: Tested for distribution of radioactivity in female rat tissue at 3 day after intravenous administration in liver; assay type: ADME, organism-based; settings: in vivo, 72 h; method in brief: as §2
[42] = system: Rattus norvegicus; test: Tested for distribution of radioactivity in female rat tissue at 14d ay after intravenous administration in kidney; assay type: ADME, organism-based; settings: in vivo; method in brief: as §2
[43] = system: Rattus norvegicus; test: Tested for distribution of radioactivity in female rat tissue at 6 hr after intravenous administration in liver; assay type: ADME, organism-based; settings: in vivo; method in brief: as §2
[44] = organism: Homo sapiens; test: Adsorbed radiation dose value was calculated to human lungs; assay type: functional; method in brief: as §1
[45] = system: Rattus norvegicus; test: Tested for distribution of radioactivity in female rat tissue at 7 day after intravenous administration in liver; assay type: ADME, organism-based; settings: in vivo, 168 h; method in brief: as §4
[46] = system: Rattus norvegicus; test: Tested for distribution of radioactivity in female rat tissue at 7 day after intravenous administration in ovaries; assay type: ADME, organism-based; settings: in vivo, 168 h; method in brief: as §4
[47] = system: Rattus norvegicus; test: Tested for distribution of radioactivity in female rat tissue at 24 hr r after intravenous administration in kidney; assay type: ADME, organism-based; settings: in vivo; method in brief: as §2
[48] = system: Rattus norvegicus; test: Tested for distribution of radioactivity in female rat tissue at 21 day after intravenous administration in adrenal; assay type: ADME, organism-based; settings: in vivo, 504 h; method in brief: as §2
[49] = Adrenal/Tissue ratio calculated from percent dose per gram of tissue determined after 1 day intravenous administration from spleen; assay type: functional; method in brief: as §3
[50] = system: Rattus norvegicus; test: Tested for distribution of radioactivity in female rat tissue at 1 hr after intravenous administration in liver; assay type: ADME, organism-based; settings: in vivo; method in brief: as §2
[51] = system: Rattus norvegicus; test: Tested for distribution of radioactivity in female rat tissue at 6 hr after intravenous administration in blood; assay type: ADME, organism-based; settings: in vivo; method in brief: as §2
[52] = system: Rattus norvegicus; test: Tested for distribution of radioactivity in female rat tissue at 3 day after intravenous administration in adrenal; assay type: ADME, organism-based; settings: in vivo, 72 h; method in brief: as §2
[53] = system: Rattus norvegicus; test: Tested for distribution of radioactivity in female rat tissue at 7 day after intravenous administration in adrenal; assay type: ADME, organism-based; settings: in vivo, 168 h; method in brief: as §4
[54] = Adrenal/Tissue ratio calculated from percent dose per gram of tissue determined after 1 day intravenous administration from liver; assay type: functional; method in brief: as §3
[55] = system: Rattus norvegicus; test: Tested for distribution of radioactivity in female rat tissue at 6 hr after intravenous administration in adrenal; assay type: ADME, organism-based; settings: in vivo; method in brief: as §2
[56] = system: Rattus norvegicus; test: Tested for distribution of radioactivity in female rat tissue at 1 hr after intravenous administration in ovaries; assay type: ADME, organism-based; settings: in vivo; method in brief: as §2

## CC(C)[Se]CCC[C@H](C)[C@H]1CC[C@H]2[C@@H]3CC=C4C[C@@H](O)CC[C@]4(C)[C@H]3CC[C@]12C
[1]
  Dose: 3.4 rd mCi-1
[2]
  Dose/g: 1.31%
[3]
  Dose/g: 42.97%
[4]
  Ratio: 30
[5]
  Dose/g: 0.5%
[6]
  Dose/g: 1.48%
[7]
  Dose/g: 18.23%
[8]
  Dose/g: 2.52%
[9]
  Dose/g: 47.75%
[10]
  Dose/g: 2.78%
[11]
  Dose/g: 0.16%
[12]
  Dose/g: 0.38%
[13]
  Ratio: 9
[14]
  Dose/g: 2.83%
[15]
  Dose/g: 4.95%
[16]
  Dose/g: 1%
[17]
  Dose: 3.8 rd mCi-1
[18]
  Dose/g: 5.29%
[19]
  Dose: 3.7 rd mCi-1
[20]
  Dose/g: 1.69%
[21]
  Dose/g: 1.34%
[22]
  Dose/g: 0.26%
[23]
  Dose/g: 3.97%
[24]
  Ratio: 46.4
[25]
  Dose: 3.4 rd mCi-1
[26]
  Dose/g: 1.76%
[27]
  Dose/g: 0.64%
[28]
  Dose: 3.5 rd mCi-1
[29]
  Ratio: 67.3
[30]
  Dose: 5.9 rd mCi-1
[31]
  Dose: 30 rd mCi-1
[32]
  Dose/g: 15.65%
[33]
  Dose/g: 0.71%
[34]
  Dose: 1.8 rd mCi-1
[35]
  Dose/g: 0.34%
[36]
  Dose/g: 6.12%
[37]
  Dose/g: 0.11%
[38]
  Dose/g: 1.87%
[39]
  Dose/g: 3.81%
[40]
  Ratio: 10.9
[41]
  Dose/g: 0.99%
[42]
  Dose/g: 0.91%
[43]
  Dose/g: 4.93%
[44]
  Dose: 3.2 rd mCi-1
[45]
  Dose/g: 0.68%
[46]
  Dose/g: 3.82%
[47]
  Dose/g: 1.59%
[48]
  Dose/g: 15.22%
[49]
  Ratio: 19.2
[50]
  Dose/g: 6.73%
[51]
  Dose/g: 2.08%
[52]
  Dose/g: 32.32%
[53]
  Dose/g: 29.5%
[54]
  Ratio: 27.1
[55]
  Dose/g: 35.61%
[56]
  Dose/g: 2.24%
